Assay outcomes deposited in PubChem BioAssay by Broad Institute.
F508del corr – F508del CFTR correction, initial screen, CFBE line, single point; 350,000 compounds, 0.36% hits; activity (quench increase), % at 7.58 µM; CFBE cells, YFP halide quenching; stimulated with forskolin plus potentiator P3; % fluorescence drop versus neutral controls;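 active = mean added fluorescence quench of at least 8% versus neutral control, with both replicates also reaching 8%; inconclusive = only one of the mean or replicate conditions met; inactive = mean below 8% and not both replicates reaching 8%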;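 also: cells transiently co-express mutant CFTR-F508del with the halide-sensitive YFP; corrector assay measuring rescue of mutant channel to the surface after 24 h compound exposure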
FGF22 binding – binders of human FGF22 protein, primary screen, FGF22 synaptogenesis inhibitor project, biophysical, thermal shift, single point; recombinant FGF22 thermal shift, SYPRO orange fluorescence; percent of sucrose octasulfate shift, DMSO zero; activity (Tm shift, normalised), % at 9.99 µM; 340,000 compounds, 1.5% hits;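 active = mean Tm shift, scaled 0 neutral to 100 positive control, at about 1.3% or above, every replicate too, limit read from the data; inconclusive = no clear call, values can overlap the other calls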
ERAP1 inh – human ERAP1 aminopeptidase inhibitors, primary screen, biochemical, single point, plate reader | Endoplasmic reticulum aminopeptidase 1 (Homo sapiens), Q9NZ08 | recombinant ERAP1, Leu-AMC fluorescence, 60 min | inhibition, % at 10.7 µM | 340,000 compounds, 0.15% hits;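 active = mean replicate inhibition of at least 30%, or all replicates individually reaching that 30% level; inactive = mean below 30% and not every replicate reaching it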;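 also: 0% = neutral control wells and 100% = L-leucinethiol positive control wells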
DENV2 CPE rescue – inhibitors of DENV2 cytopathic effect, primary screen, cell-based, plate reader, single concentration; AID 651640, 2012; CPE inhibition, % at 9.99 µM; 350,000 compounds, 1.7% hits; DENV2-infected cells, cytopathic effect rescue; in the data active = CPE inhibition above about 20%, passing the limit was not always enough; inconclusive = no clear call, values can overlap the other calls; tested in BHK-21 cells;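 also: 0% = median of neutral control wells and 100% = median of positive control wells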
E-sel inducer – E-selectin induction in HUVECs, primary screen, imaging, HUVEC, immunofluorescence imaging, single point; activation, % at 7.58 µM; AID 686992, 2013; 260,000 compounds, 0.37% hits; P16581; normalized: neutral wells 0, TNF-alpha wells 100;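 active = mean E-selectin-positive cell signal at least 10% of the positive control, reached in at least 60% of replicates, without over 20% cell loss; inconclusive = no rule given, readout overlaps actives, possibly toxicity-flagged; inactive = the rest, including those meeting only one limit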
Target sequence (P16581 whole entry, looked up): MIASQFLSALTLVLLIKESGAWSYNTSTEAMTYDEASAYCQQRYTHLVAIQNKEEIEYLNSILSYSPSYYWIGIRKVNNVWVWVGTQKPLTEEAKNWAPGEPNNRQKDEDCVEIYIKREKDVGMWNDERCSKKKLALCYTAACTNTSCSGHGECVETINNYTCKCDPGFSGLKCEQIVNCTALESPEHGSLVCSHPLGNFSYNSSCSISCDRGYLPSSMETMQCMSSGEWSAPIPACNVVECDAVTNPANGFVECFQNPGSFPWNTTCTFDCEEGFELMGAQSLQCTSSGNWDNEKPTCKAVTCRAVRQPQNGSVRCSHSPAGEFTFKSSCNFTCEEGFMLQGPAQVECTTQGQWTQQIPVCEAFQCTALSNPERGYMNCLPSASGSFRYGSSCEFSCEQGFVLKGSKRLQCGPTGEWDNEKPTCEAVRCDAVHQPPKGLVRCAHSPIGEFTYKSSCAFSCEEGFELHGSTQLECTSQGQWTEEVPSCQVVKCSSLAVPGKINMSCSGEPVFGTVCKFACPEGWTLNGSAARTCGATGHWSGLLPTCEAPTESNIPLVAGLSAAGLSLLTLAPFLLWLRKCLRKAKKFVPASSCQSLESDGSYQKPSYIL
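Test system: HUVEC | Signal: Immunofluorescence imaging | Read-out: Percent E-selectin-positive cells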
The depositor's hits bear a star; ? = inconclusive; nt = not tested or not shown. A selection: hits, their analogues and other compounds. The true share with any hit is near 3.7%.

SMILES	F508del corr	FGF22 binding	ERAP1 inh	DENV2 CPE rescue	E-sel inducer
O=c1c2ccccc2sn1-c1cccc(Cl)c1	-3	0	nt	-7	nt
FCCCOc1ccc(-c2ccnc3ncnn23)cc1	-3	0	2	4	-2
CCCNC(=O)C[C@@H]1CC[C@@H]2[C@H](COC[C@@H](O)CN2C(=O)Nc2c(C)noc2C)O1	0	-1	-2	9	0
Cc1[nH]c2ccccc2c1/C=N/NC(=O)c1cc(C(C)(C)C)[nH]n1	-2	1	-4	57*	0
O=C(COc1ccccc1)N/N=C/c1ccc([N+](=O)[O-])o1	-2	0	2	3	nt
Cc1ccc(-c2nnc(SCC(=O)NC3CCCC3)n2N)cc1	4	44*	3	-3	0
COc1cc(COCC(O)CN2CCc3ccccc3C2)cc(OC)c1OC (configuration not stated)	0	44*	-5	-6	0
C[C@@H]1CCCCO[C@@H](CN(C)Cc2ccc(C(=O)O)cc2)[C@H](C)CN([C@H](C)CO)C(=O)c2cc(NC(=O)c3ccccc3)ccc2O1	0	0	-2	79*	0
O=C(c1cccc(F)c1)N1CC(=O)N2[C@H](CO)[C@H](c3ccc(-c4ccccc4F)cc3)[C@H]2C1	0	0	1	12	0
CC#C[C@@H](CC)c1ccc2ccn(C)c2c1	3	0	0	58*	0
CCC1CN(S(=O)(=O)c2ccc3c(c2)NC(=O)CC(=O)N3)c2cc(Cl)ccc2O1 (configuration not stated)	3	0	-1	23*	3
COCC(=O)Nc1ccc2c(c1)C(=O)N(C)C[C@H](OC)[C@H](C)CN(C(=O)c1ccccn1)[C@H](C)CO2	-3	0	1	31*	0
CCCNC(=O)Nc1ccc2c(c1)OC[C@H](C)N(C(=O)c1ccccc1F)C[C@@H](C)[C@H](OC)CN(C)C2=O	-1	0	-4	40*	0
CC(C)(C)OC(=O)CC[C@@H](C(=O)NCCCCCCCCCCC(=O)N1CCN(C(=O)OC(C)(C)C)CC1)n1cc(CCCCCNC(=O)OC(C)(C)C)nn1	1	0	nt	nt	0
C[C@@H]1CCCCO[C@@H](CN(C)Cc2ccc(Cl)c(Cl)c2)[C@@H](C)CN([C@H](C)CO)C(=O)c2cc(NC(=O)c3ccncc3)ccc2O1	0	0	-2	-6	0
COC(=O)[C@]12CCCCC=C1N(Cc1ccc(Cl)cc1Cl)C(=O)[C@H](CC(=O)NCc1cccc(C(F)(F)F)c1)C2	0	1.5*	0	-7	0
O=C(N[C@@H]1CC[C@H](CCNS(=O)(=O)c2ccc(F)cc2)O[C@H]1CO)C1CC1	1	0	0	-2	0
C[C@@H]1CN([C@H](C)CO)C(=O)Cc2cc(NC(=O)CCN3CCOCC3)ccc2O[C@H]1CN(C)S(C)(=O)=O	0	0	2	15	332*
O=c1c2ccccc2c(/C=N/c2n[nH]c(CCCO)n2)c(O)n1-c1ccccc1Cl	-3	43*	-1	8	3
CCc1c(C(=O)Nc2cc(C(=O)OC)ccc2C)csc1C	0	0	-4	88*	1
O=C(C[C@H]1CC[C@@H]2[C@H](COC[C@@H](O)CN2C(=O)Cc2ccccc2)O1)NC1CCCC1	3	nt	0	?	0
CC(C)[C@H](NC(N)=O)C(=O)NNC(=O)COc1cccc(C(F)(F)F)c1	-3	0	54*	1	0
Cc1cc2nc(CN(C)Cc3c(C(=O)N(C)C)nc4ccc(Cl)cn34)[nH]c2cc1C	-3	43*	-10	2	0
Cc1ccc(NC(=O)c2cc(C(=O)Nc3ccc(C)cc3)n(C)n2)cc1	-1	0	-3	42*	nt
O=C(C[C@H]1C=C[C@@H](NC(=O)Nc2ccc(C(F)(F)F)cc2)[C@@H](CO)O1)NCc1cccc(F)c1	-3	nt	nt	nt	-1
SMILES	F508del corr	FGF22 binding	ERAP1 inh	DENV2 CPE rescue	E-sel inducer
CSc1ccc(S(=O)(=O)Nc2ccc(OCC(=O)N3CCOCC3)cc2)cc1	-4	43*	-4	-1	0
Cc1cccc(S(=O)(=O)N2CC[C@@H]3[C@@H](CO)Nc4ccc(C#Cc5cccc(F)c5)cc4[C@@H]32)c1	1	0	0	-3	0
COc1ccc(NC(=O)c2ccc(Oc3ncccn3)cc2)cc1	-1	44*	1	0	0
C[C@@H]1CN([C@@H](C)CO)S(=O)(=O)c2ccc(-c3ccccc3)cc2O[C@H]1CN(C)CC1CCCC1	4	0	-3	39*	2
C[C@H]1CCCCO[C@H](CN(C)C(=O)Nc2ccc(C(F)(F)F)cc2)[C@@H](C)CN([C@@H](C)CO)C(=O)c2cc(NS(=O)(=O)c3ccc(F)cc3)ccc2O1	0	0	0	18	nt
CCCN(C)C[C@H]1Oc2cc(C#CCC3CCCC3)ccc2S(=O)(=O)N([C@H](C)CO)C[C@@H]1C	-1	0	-1	7	nt
O=C(O)c1ccc2c(c1)C1C=CCC1C(c1ccncc1)N2 (configuration not stated)	-3	0	nt	-1	0
CCNC(=O)C[C@H]1C=C[C@H](NC(=O)NC2CCCCC2)[C@H](CO)O1	0	0	-10	-3	0
CN(C[C@H](Cc1ccccc1)N(C[C@H](Cc1ccccc1)N(CCC(C)(C)C)N=O)N=O)N=O	8.8*	nt	nt	nt	0
CCCN1C[C@H](C)[C@H](OC)CN(C)C(=O)c2cc(NC(=O)Nc3ccccc3F)ccc2OC[C@H]1C	2	0	nt	1	0
Cc1oncc1-c1csc(-c2ccccc2Cl)n1	0	0	-2	nt	0
COc1ccc2[nH]c(=O)c(CN(CC3CCCO3)S(=O)(=O)c3ccccc3)cc2c1 (configuration not stated)	-3	44*	5	-9	nt
C[C@@H]1CN([C@@H](C)CO)C(=O)CCCn2cc(nn2)CO[C@H]1CN(C)S(=O)(=O)c1cccc(F)c1	-3	0	-1	1	3
C[C@@H]1CN([C@H](C)CO)C(=O)Cc2cc(NC(=O)Nc3ccc(F)cc3)ccc2O[C@H]1CN(C)C(=O)NC1CCCCC1	-1	0	3	-4	0
CC(Oc1ccc(Br)cc1)C(=O)NC1CCN(Cc2ccccc2)CC1 (configuration not stated)	-7	nt	-3	?	nt
COc1ccc(S(=O)(=O)Nc2cccc3c2O[C@H](CN(C)C(=O)NC2CCCCC2)[C@H](C)CN([C@@H](C)CO)C3=O)cc1	4	0	-2	6	0
N#Cc1ccccc1S(=O)(=O)N1CCN(CC(=O)NC(=O)NC2CCCCC2)CC1	1	0	1	-4	nt
